Screening data as filed in PubChem.
An excerpt weighted towards active compounds, which were near 2.1% of everything screened.
STAT1 blocker: reduces IFN-gamma driven STAT1 reporter signal. inhibition, % at 5.5 µM. AID 920. 200,000 tested, 0.35% active. NIH 3T3 STAT1-luciferase reporter, luminescence;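 active means inhibition above a set limit, the mean inhibition across all tested compounds plus 3 SD, cut at about 34% in these data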;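 further: 0% = IFN-gamma with DMSO and 100% = IFN-gamma with 300 µM nifuroxazide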
STAT3 act: activators of IL-6 induced STAT3 signaling | AID 871 | 190,000 tested, 0.91% active | activation (% of control), % at 5.6 µM | U3A cells, IL-6 STAT3-luciferase reporter, luminescence; 100% = signal with IL-6 EC80 alone;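 active means activation above the screen-wide mean of compound activation plus 3 SD, cut at about 130% in these data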;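 further: 0% = background luminescence of wells with medium and substrate only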
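system = STAT3-luciferase reporter U3A cells | reagent = IL-6 stimulus at 33 ng/mL final | timing = 1 h compound pre-exposure, 6 h IL-6 stimulation, 37 °C | measured by = luminescence | evaluation = % activation versus median of IL-6-stimulated wells | control set = IL-6-only wells as 100% reference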
L929 necroptosis: L929 zVAD cell death inhibition. viability rescue, % at 10 µM. 220,000 tested, 0.38% active. L929 zVAD necroptosis rescue, ATP luminescence, 24 h; with zVAD 60 µM;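 active means activation, scaled between plate controls, above about 75%, limit read from the data; inactive means activation under that limit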;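 further: 0% = zVAD with DMSO and 100% = DMSO alone without zVAD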
TNF necrop inh: inhibitors of TNF-alpha induced necroptosis in Jurkat FADD-/- cells. Jurkat FADD-/- TNF necroptosis rescue, ATP luminescence, 24 h; 0 = TNF only, 100 = no-TNF cells. activation (protection from cell death), % at 10 µM. 220,000 tested, 0.068% active;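 active means activation, meaning protection from cell death, of at least 50% relative to plate controls; inactive means activation below 50%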;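 further: necroptosis triggered by 40 ng/mL TNF-alpha added together with compound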
STAT3 inh: inhibitors of IL-6 induced STAT3 signaling | inhibition, % at 5.5 µM | AID 862 | U3A cells, IL-6 STAT3-luciferase reporter, luminescence; host cell line lacks STAT1 | 190,000 tested, 0.89% active;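 active means inhibition above the mean inhibition across all screened compounds plus 3 SD, cut at about 44% in these data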;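 further: 0% = DMSO only wells and 100% = 100 µM nifuroxazide control wells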
* = called active by the depositor; . = no result given.

SMILES	STAT1 blocker	STAT3 act	L929 necroptosis	TNF necrop inh	STAT3 inh
CC(=O)N(C(C)=O)N1C(=O)C2C3c4ccccc4C(c4ccccc43)C2C1=O (centres undefined)	-6	105	0	0	5
O=[N+]([O-])CC(=Nc1ccc(Cl)cc1)N/N=C\c1oc(O)c2ccccc12	-5	136*	1	1	-37
CC(=O)Nc1ccc(C(=O)OCC(=O)c2cccc([N+](=O)[O-])c2)cc1	13	95	4	-1	5
Cc1[nH]c2ccccc2c1N=Nc1ccccc1C(=O)O	8	135*	29	1	-42
COc1cccc2c1C(=O)c1c(O)c3c(c(O)c1C2=O)C[C@@](O)(C(C)=O)C[C@@H]3O[C@H]1C[C@H](N)[C@H](O)[C@H](C)O1	-291	61	65	-29	47*
Clc1ccccc1/C=N/NC1=Nc2cccc3cccc1c23	-90	159*	1	1	-67
CCCN(CCC)c1nc(C)cc(C(C#N)c2nc3ccccc3o2)n1 (centres undefined)	1	98	0	1	8
CS(=O)(=O)Nc1ccc(C(=O)Nc2ccc3c(c2)OCCO3)cc1	-19	112	1	0	-6
CCN(C(=O)COC(=O)c1ccc(OC)c(S(=O)(=O)N2CCCc3ccccc32)c1)C1CCS(=O)(=O)C1 (centres undefined)	-4	94	1	1	9
CCc1ccc(OCC(=O)Nc2cccc3nsnc23)cc1	1	90	-1	-1	18
COc1ccc(Cn2c(=O)c3[nH]cnc3n(-c3ccccc3C)c2=O)cc1	.	.	2	-12	.
C(=N\NC1=Nc2cccc3cccc1c23)/c1ccccn1	-89	157*	1	-4	-56
Cc1ccccc1NC(=O)c1cn2c(nc3ccccc32)c(C#N)c1C	.	.	0	0	.
O=C(Nc1ccc(-c2csc(Nc3ccccc3)n2)cc1)c1cccc(C(F)(F)F)c1	.	.	60	6	.
Cc1ccc(C(=O)COC(=O)c2cccc(NC(=O)c3ccc([N+](=O)[O-])cc3[N+](=O)[O-])c2)cc1	43*	65	1	0	46*
Cc1ccc(C(=O)/C=C/Nc2ccccn2)cc1	84*	12	1	-2	109*
O=C1/C(=C/Nc2ccc3c(c2)OCO3)CCc2ccccc21	59*	21	0	-9	93*
COCC1CCN(c2nc3nonc3nc2N2CCSCC2)C1 (centres undefined)	3	110	2	0	-11
C=CC[n+]1ccc2ccccc2c1C	0	96	0	0	10
COC(=O)c1[nH]c2ccccc2c1NC(=O)c1ccccc1F	.	.	2	-4	.
O=C(Nc1nnc(C(F)(F)F)s1)c1ccc(Br)s1	42*	65	2	-4	46*
CSc1nnc(-c2cc3c(s2)-c2ccccc2CC3)o1	-41	164*	0	-7	-71
CC(C)CN(C(=O)CN1CCc2ccccc21)c1c(N)n(CC(C)C)c(=O)[nH]c1=O	5	133*	2	0	-37
CCc1ccc(/C=C2\CN(CC)Cc3c2nc2ccccc2c3C(=O)O)cc1	-2	107	-1	-3	4
O=C1OC(Nc2cc(Br)cc3cccnc23)c2ccccc21 (centres undefined)	5	133*	1	-2	-39
SMILES	STAT1 blocker	STAT3 act	L929 necroptosis	TNF necrop inh	STAT3 inh
CC1CCc2nc(NC(=O)Cc3cccs3)sc2C1 (centres undefined)	-46	105	0	8	-2
O=C(O)c1c2c(nc3ccccc13)/C(=C/c1ccc(O)cc1)CC2	43*	56	6	-1	58*
CCc1c(C)sc(NC(=O)C2CC2c2ccccc2)c1C(N)=O (centres undefined)	-8	134*	0	-10	-33
O=P(O)(O)CCP(=O)(c1ccccc1)c1ccccc1	7	99	-1	1	4
c1ccc(-c2csc3ncnc(NCC4COc5ccccc5O4)c23)cc1 (centres undefined)	38*	31	0	-15	84*
COC(=O)c1sccc1NC(=O)c1cccc(OC)c1	1	135*	-1	-2	-40
CC(C)(C)C(=O)N1CCc2cc(-c3csc(N)n3)ccc21	37*	28	2	-1	85*
CCOC(=O)C1(Cc2cccc(F)c2)CCN(C(=O)Cc2cccnc2)CC1	4	107	0	0	-2
O=C(CSC1=NCCS1)Nc1ccc(F)cc1	2	95	4	5	13
NC(=O)CSCc1nc2ccccc2s1	-1	135*	0	3	-42
O=C(N/N=C/c1ccccc1Cl)c1[nH]c2ccc(Br)cc2c1-c1ccccc1	-4	135*	0	-9	-40
O=C1CCCN1CCC1CCCCN1Cc1nc(COc2ccccc2)no1 (centres undefined)	-2	100	-1	-1	5
Cc1ccc(NC(=O)C2CC(=O)NC(N3CCc4ccccc43)=N2)cc1 (centres undefined)	12	97	0	-5	7
CC1(C)CC(=O)C(C=NCCN2CCN(C3CC(=O)N(c4ccc(Cl)c(Cl)c4)C3=O)CC2)=C(O)C1 (centres undefined)	-6	100	11	0	4
CCOC(=O)c1c(C)nc(-c2ccccc2)nc1N	-53	152*	0	-2	-57
O=C(Cn1cnc([N+](=O)[O-])n1)NCc1ccccc1	0	97	0	4	11
CCCn1c2c(c(=N)c3c1CCC3)CCCC2	23	74	0	-1	33
CCNc1sc(C(=O)c2cccs2)c(N)c1-c1nc2ccccc2s1	-6	116	1	-5	-14
O=C(COc1ccccc1)Nc1ccncc1	9	98	0	1	6
CCOc1ccccc1NC(=O)c1cc(Cl)ccc1NC(=O)c1ccco1	11	95	0	-1	11
Cc1nn2c3ccccc3nc2c2ccccc12	-21	134*	1	1	-41
Cc1ccc(NC(=O)c2c(O)c3ccccc3n(C)c2=O)nc1	5	135*	6	-2	-33
CCCCCCn1c(NCC)nc2c1c(=O)n(C)c(=O)n2C	40*	43	1	-9	67*
CCN(CC)c1ccc(NC(=O)COC(=O)/C=C/c2nc3ccccc3s2)cc1	-2	102	3	-1	-8
O=C(CSc1nc2ccccc2nc1SCC(=O)N1CCCCC1)N1CCCCC1	10	90	0	-3	22
COc1ccccc1Nc1ncc(-c2cccs2)s1	-40	156*	3	0	-61
O=C(Nc1nccs1)c1ccccc1[N+](=O)[O-]	-2	101	1	1	2
Cc1nc(NC2=NCN(CCN3CCOCC3)CN2)nc2c(C)cccc12	0	176*	0	1	-89
